Active and inactive are the calls of the source. No cut-off for these calls is given here.
What was measured:
[1] = system: NIH3T3; test: Antifibrotic activity against mouse NIH/3T3 cells assessed as inhibition of cell proliferation after 72 hrs by MTT assay; type: functional, cell-based
Procedure, shortened: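 NIH-3T3 seeded at 5000 cells/well in DMEM/F12 with 10% FBS, allowed to attach 24 h, then exposed 72 h to graded compound concentrations. MTT (5 mg/mL stock) added for 2–4 h, formazan dissolved in DMSO, OD read at 490 nm. IC50 from regression equation; three repeats, mean.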

[2] = system: NIH3T3; test: (§1) Antifibrotic activity against mouse NIH/3T3 cells assessed as inhibition of TGFbeta1-induced increase in COL1A1 mRNA level at 500 nM preincubated for 1 hr followed by TGFbeta-1 addition measured after 24 hrs by qRT-PCR method; type: functional, cell-based
Procedure, shortened: (§2)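 NIH-3T3 cells pretreated 1 h with 500 nM compound, then stimulated with rat TGF-β1 5 ng/ml for 24 h. RNA extracted and qPCR run 40 cycles (95 °C 5 s / 60 °C 60 s). Transcripts normalized to GAPDH, fold change by 2^-ΔΔCt. n = 3, means ± SD.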

[3] = system: NIH3T3; test: Antifibrotic activity against mouse NIH/3T3 cells assessed as inhibition of alpha-SMA mRNA level at 500 nM measured after 24 hrs by qRT-PCR method; type: functional, cell-based
Procedure, shortened: (§3)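 NIH-3T3 (DMEM/F12, 10% FBS, 37 °C, 5% CO2) given 500 nM compound without TGF-β1 for 24 h. Total RNA extracted; qPCR of α-SMA, FN, COL1A1 run 40 cycles (95 °C 5 s, 60 °C 60 s). Normalized to GAPDH, relative expression by 2^-ΔΔCt. Mean of three experiments ± SD.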

[4] = system: NIH3T3; test: Antifibrotic activity against mouse NIH/3T3 cells assessed as inhibition of FN mRNA level at 500 nM measured after 24 hrs by qRT-PCR method; type: functional, cell-based; procedure, shortened: as §3
[5] = system: NIH3T3; test: (§4) Antifibrotic activity against mouse NIH/3T3 cells assessed as inhibition of TGFbeta1-induced increase in alpha-SMA mRNA level at 500 nM preincubated for 1 hr followed by TGFbeta-1 addition measured after 24 hrs by qRT-PCR method; type: functional, cell-based; procedure, shortened: as §2
[6] = system: NIH3T3; test: (§5) Antifibrotic activity against mouse NIH/3T3 cells assessed as inhibition of TGFbeta1-induced increase in FN mRNA level at 500 nM preincubated for 1 hr followed by TGFbeta-1 addition measured after 24 hrs by qRT-PCR method; type: functional, cell-based; procedure, shortened: as §2
[7] = system: NIH3T3; test: Antifibrotic activity against mouse NIH/3T3 cells assessed as inhibition of COL1A1 mRNA level at 500 nM measured after 24 hrs by qRT-PCR method; type: functional, cell-based; procedure, shortened: as §3
[8] = Inhibition of cell proliferation in HUVEC at 10 uM […] by MTT assay relative to control; type: cell-based; settings: human, HUVEC cells
Procedure, shortened: (§6)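 MTT test on HUVEC (DMEM/F12, 10% FBS) plated at 5000 cells/well, attached 24 h, then treated at 1, 10, 40 and 80 μM for the period printed as 42 h. MTT (5 mg/mL stock) incubated 2–4 h, formazan dissolved in DMSO, absorbance at 490 nm. Proliferation relative to control; mean of three experiments.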

[9] = system: NIH3T3; test: as §4, with “protein expression by measuring ratio of alpha-SMA to beta-actin protein” for “mRNA”, “Western blot” for “qRT-PCR”, “method (reference value: 0.87)” for “method”; type: functional
Procedure, shortened: (§7)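 Western blot of NIH-3T3 treated with 500 nM compound plus rat TGF-β1 5 ng/ml for 24 h; PBS as control. RIPA/1% PMSF lysates quantified by BCA, run on 10% SDS-PAGE and blotted to PVDF. Blocked in 5% milk; α-SMA, FN, COL1A1 primaries 1:1000 overnight at 4 °C; HRP secondary 1:5000 for 2 h; ECL. Band intensity relative to β-actin. Three repeats, means ± SD.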

[10] = system: NIH3T3; test: as §1, with “protein expression by measuring ratio of COL1A1 to beta-actin protein” for “mRNA”, “Western blot” for “qRT-PCR”, “method (reference value: 0.26)” for “method”; type: functional; procedure, shortened: as §7
[11] = Inhibition of cell proliferation in HUVEC at 80 uM after […] by MTT assay relative to control; type: cell-based; settings: human, HUVEC cells; procedure, shortened: as §6
[12] = system: NIH3T3; test: as §5, with “protein expression by measuring ratio of FN to beta-actin protein” for “mRNA”, “Western blot” for “qRT-PCR”, “method (reference value: 0.95)” for “method”; type: functional; procedure, shortened: as §7
[13] = Mus musculus, NIH3T3, 72 h, read-out: IC50

C=C1CC[C@@H]2[C@](C)(CO)[C@H](O)CC[C@@]2(C)[C@@H]1C/C=C1\C=COC1=O
IC50 ([1]; nih3t3): Not Active

C=C1CC[C@H]2[C@@](C)(CC[C@@H](OC(C)=O)[C@@]2(C)C(=O)OC)[C@@H]1CCC1=CCOC1=O
IC50 [1, 13]: 80.6 µM

C=C1CC[C@H]2[C@@](C)(CC[C@@H](OC(C)=O)[C@@]2(C)C(=O)OCc2ccccc2)[C@@H]1/C=C/C1=CCOC1=O
IC50 [1, 13]: 52.7 µM

C=C1CC[C@@H]2[C@](C)(CO)[C@H](O)CC[C@@]2(C)[C@@H]1CCC1=CCOC1=O [DEOXYANDROGRAPHOLIDE]
inhibition [2]: Active | inhibition [3]: Active | inhibition [4]: Active | inhibition [5]: Active | IC50 [1, 13]: 176 µM | inhibition [6]: Active | inhibition [7]: Active

C=C1CC[C@H]2[C@@](C)(CC[C@@H](OC(C)=O)[C@@]2(C)C(=O)OCc2ccccc2)[C@@H]1CCC1=CCOC1=O
inhibition at 10 µM [8]: 6.6% | Ratio [9]: 0.4 | inhibition [2]: Active | inhibition [3]: Active | inhibition [4]: Active | inhibition [5]: Active | Ratio [10]: 0.38 | inhibition at 80 µM [11]: 55.7% | Ratio [12]: 0.46 | IC50 [1, 13]: 12.9 µM | inhibition [6]: Active | inhibition [7]: Active

C=C1CC[C@H]2[C@@](C)(CC[C@@H](O)[C@@]2(C)C(=O)OCc2ccccn2)[C@@H]1CCC1=CCOC1=O
IC50 [1, 13]: 79.8 µM

C=C1CC[C@H]2[C@@](C)(CC[C@@H](OC(C)=O)[C@@]2(C)C(=O)OC)[C@@H]1/C=C/C1=CCOC1=O
IC50 [1, 13]: 32.2 µM

C=C1CC[C@H]2[C@@](C)(CC[C@@H](OC(C)=O)[C@@]2(C)C(=O)OCc2ccccn2)[C@@H]1CCC1=CCOC1=O
IC50 [1, 13]: 55.5 µM

C=C1CC[C@H]2[C@@](C)(CC[C@@H](O)[C@@]2(C)C(=O)OCc2ccccc2)[C@@H]1C/C=C1\C=COC1=O
IC50 [1, 13]: 177 µM

C=C1CC[C@@H]2[C@](C)(CO)[C@H](O)CC[C@@]2(C)[C@@H]1C/C=C1/C(=O)OC[C@H]1O [ANDROGRAPHOLIDE]
inhibition at 10 µM [8]: 10.4% | inhibition [2]: Active | inhibition [3]: Active | inhibition [4]: Active | inhibition [5]: Active | inhibition at 80 µM [11]: 26.4% | IC50 [1, 13]: 95.3 µM | inhibition [6]: Active | inhibition [7]: Active

C=C1CC[C@H]2[C@@](C)(CC[C@@H](O)[C@@]2(C)C(=O)OCc2ccccc2)[C@@H]1CCC1=CCOC1=O
IC50 [1, 13]: 37.9 µM

C=C1CC[C@H]2[C@@](C)(CC[C@@H](OC(C)=O)[C@@]2(C)C(=O)OC)[C@@H]1C/C=C1\C=COC1=O
IC50 [1, 13]: 69.7 µM

C=C1CC[C@H]2[C@@](C)(CC[C@@H](O)[C@@]2(C)C(=O)OCc2ccccc2)[C@@H]1/C=C/C1=CCOC1=O
inhibition at 10 µM [8]: 9.7% | Ratio [9]: 0.39 | inhibition [2]: Active | inhibition [3]: Active | inhibition [4]: Active | inhibition [5]: Active | Ratio [10]: 0.42 | inhibition at 80 µM [11]: 68.7% | Ratio [12]: 0.47 | IC50 [1, 13]: 13.6 µM | inhibition [6]: Active | inhibition [7]: Active

C=C1CC[C@H]2[C@@](C)(CC[C@@H](OC(C)=O)[C@@]2(C)C(=O)OCc2ccccn2)[C@@H]1/C=C/C1=CCOC1=O
IC50 [1, 13]: 34.9 µM

C=C1CC[C@H]2[C@@](C)(CC[C@@H](O)[C@@]2(C)C(=O)OC)[C@@H]1CCC1=CCOC1=O
IC50 [1, 13]: 60.6 µM

C=C1CC[C@H]2[C@@](C)(CC[C@@H](O)[C@@]2(C)C(=O)OC)[C@@H]1C/C=C1\C=COC1=O
IC50 [1, 13]: 177 µM

C=C1CC[C@H]2[C@@](C)(CC[C@@H](OC(C)=O)[C@@]2(C)C(=O)OCc2ccccc2)[C@@H]1C/C=C1\C=COC1=O
IC50 [1, 13]: 78 µM

C=C1CC[C@H]2[C@@](C)(CC[C@@H](O)[C@@]2(C)C(=O)OCc2ccccn2)[C@@H]1/C=C/C1=CCOC1=O
IC50 [1, 13]: 80.2 µM

C=C1CC[C@H]2[C@@](C)(CC[C@@H](O)[C@@]2(C)C(=O)OC)[C@@H]1/C=C/C1=CCOC1=O
IC50 [1, 13]: 111 µM

C=C1CC[C@@H]2[C@](C)(CO)[C@H](O)CC[C@@]2(C)[C@@H]1/C=C/C1=CCOC1=O
inhibition [2]: Active | inhibition [3]: Active | inhibition [4]: Active | inhibition [5]: Active | IC50 [1, 13]: 64.3 µM | inhibition [6]: Active | inhibition [7]: Active

Reference: ChEMBL document CHEMBL4270620, “Synthesis and anti-fibrosis activity study of 14-deoxyandrographolide-19-oic acid and 14-deoxydidehydroandrographolide-19-oic acid derivatives” (Eur J Med Chem, 2018)
